According to ChEMBL document CHEMBL2010740, “Synthesis and evaluation of 2-amido-3-carboxamide thiophene CB₂ receptor agonists for pain management” (Bioorg Med Chem Lett, 2012):

Tests used:
[1] = target: T1, Cannabinoid receptor 2 (Rattus norvegicus) (UniProt Q9QZN9); assay: Agonist activity at rat recombinant CB2 receptor expressed in HEK293 cells co-expressing chimeric Gaq/o protein by FLIPR assay by FLIPR assay relative to CP55940; assay type: functional, cell-based
T1 sequence (whole entry): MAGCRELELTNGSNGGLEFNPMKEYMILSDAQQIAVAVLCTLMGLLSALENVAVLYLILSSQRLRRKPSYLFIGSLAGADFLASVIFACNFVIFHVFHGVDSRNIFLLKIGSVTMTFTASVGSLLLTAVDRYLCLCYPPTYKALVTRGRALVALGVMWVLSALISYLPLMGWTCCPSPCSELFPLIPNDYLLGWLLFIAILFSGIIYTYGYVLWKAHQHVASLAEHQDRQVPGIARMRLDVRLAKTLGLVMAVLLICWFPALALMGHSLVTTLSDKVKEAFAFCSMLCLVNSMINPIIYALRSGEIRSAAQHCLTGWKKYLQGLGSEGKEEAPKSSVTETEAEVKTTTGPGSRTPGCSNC
In short: (§1)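 FLIPR functional assay in HEK 293 cells stably co-expressing chimeric Gαq/o protein and the CB receptor. Net peak evoked response was compared with the peak response to CP-55,940.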

Cannabinoid receptor 1 [2] = target: Cannabinoid receptor 1 (Homo sapiens, UniProt P21554); assay: Displacement of [3H]CP-55940 from human recombinant CB1 receptor expressed in CHO cells after 90 mins; assay type: cell-based
In short: (§2)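 Competitive binding: [³H]CP-55,940 displaced from membranes of HEK 293 cells stably transfected with human or rat CB₂, or CHO cells stably transfected with human or rat CB₁. Reported as pKi. Determinations >2 (duplicate of duplicate).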

Rattus norvegicus [3] = assay: Analgesic activity in ip dosed rat spinal nerve ligation model of neuropathic pain assessed as […] administered 2 weeks post-surgery measured after 30 mins; assay type: functional, organism-based
In short: (§3)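 Rat spinal nerve ligation (Chung) neuropathic pain model. Dosing was intraperitoneal, two weeks after surgery and 30 min before testing. Read-out was mechanical allodynia (paw withdrawal threshold), given as a dose–response.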

[4] = Plasma clearance in rat at 3 umol/kg, iv; assay type: ADME, organism-based
Rattus norvegicus [5] = assay: Analgesic activity in rat complete Freund's adjuvant model of chronic inflammatory pain assessed as reduction in thermal hyperalgesia at 10 umol/kg, ip; assay type: functional; design: scale not given: the % may be the effect or the level left
In short: (§4)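 Rat CFA inflammatory pain model. Read-out was thermal hyperalgesia in the CFA-injected right paw, with the left paw as control. Test compound and the CB₂ antagonist SR-144528 (10 µmol/kg ip) were given alone and combined, with vehicle controls.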

Rattus norvegicus [6] = assay: Analgesic activity in rat spinal nerve ligation model of neuropathic pain assessed as […] at 10 umol/kg, ip administered 2 weeks post-surgery measured after 30 mins; assay type: functional; design: scale not given: the % may be the effect or the level left; in short: as §3
Rattus norvegicus [7] = assay: Analgesic activity in rat incision model of post-operative pain assessed as reduction in paw withdrawal latency at 3 umol/kg, ip administered 90 mins post-surgical incision measured after 30 mins; assay type: functional; design: scale not given: the % may be the effect or the level left
Rattus norvegicus [8] = assay: Analgesic activity in ip dosed rat chronic constriction injury model of neuropathic pain assessed as reduction in mechanical allodynia administered 2 weeks post-surgery measured after 30 mins; assay type: functional, organism-based
Cannabinoid receptor 1 [9] = target: T2, Cannabinoid receptor 1 (Rattus norvegicus, UniProt P20272); assay: Displacement of [3H]CP-55940 from rat recombinant CB1 receptor expressed in CHO cells after 90 mins; assay type: cell-based; in short: as §2
Rattus norvegicus [10] = assay: Neurotoxicity in rat assessed as decrease in spontaneous locomotory activity at 30 umol/kg, ip after 30 mins; assay type: toxicity, organism-based; design: scale not given: the % may be the effect or the level left; settings: in vivo, 0.5 h
In short: (§5)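 Spontaneous horizontal locomotor activity in rats. Compound was given intraperitoneally 30 min before testing.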

Rattus norvegicus [11] = assay: Neurotoxicity in ip dosed rat assessed as decrease in spontaneous locomotory activity after 30 mins; assay type: toxicity, organism-based; settings: in vivo, 0.5 h; in short: as §5
Rattus norvegicus [12] = assay: Analgesic activity in ip dosed rat incision model of post-operative pain assessed as reduction in paw withdrawal latency administered 90 mins post-surgical incision measured after 30 mins; assay type: functional, organism-based
Rattus norvegicus [13] = assay: Neurotoxicity in rat assessed as decrease in spontaneous locomotory activity at 100 umol/kg, ip after 30 mins; assay type: toxicity, organism-based; design: scale not given: the % may be the effect or the level left; settings: in vivo, 0.5 h; in short: as §5
[14] = Cmax in rat at 10 umol/kg, ip; assay type: ADME, organism-based; design: dose 10 umol/kg, route intraperitoneal; settings: in vivo
Cannabinoid receptor 2 [15] = target: T3, Cannabinoid receptor 2 (Rattus norvegicus, UniProt Q9QZN9); assay: Displacement of [3H]CP-55940 from rat recombinant CB2 receptor expressed in HEK293 cells after 90 mins; assay type: cell-based; in short: as §2
T3 sequence (Q9QZN9 whole entry): T1 sequence (whole entry)

[16] = Tmax in rat at 10 umol/kg, po; assay type: ADME, organism-based; settings: in vivo
[17] = Metabolic stability in rat microsomes assessed as compound remaining after 30 mins; assay type: ADME, Microsome; settings: read-out: Stability
In short: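 Metabolic stability: compound incubated with human or rat liver microsomes. Percent parent remaining was measured after 30 min.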

[18] = AUC in rat at 3 umol/kg, iv; assay type: ADME, organism-based; settings: plasma
[19] = AUC in rat at 10 umol/kg, ip; assay type: ADME, organism-based; settings: plasma
Rattus norvegicus [20] = assay: Analgesic activity in rat spinal nerve ligation model of neuropathic pain assessed as […] at 3 umol/kg, ip administered 2 weeks post-surgery measured after 30 mins; assay type: functional; design: scale not given: the % may be the effect or the level left; in short: as §3
Cannabinoid receptor 2 [21] = target: Cannabinoid receptor 2 (Homo sapiens, UniProt P34972); assay: Agonist activity at human recombinant CB2 receptor expressed in HEK293 cells assessed as inhibition of forskolin-induced cAMP production after 20 mins by ELISA; assay type: functional, cell-based
In short: (§6)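 cAMP assay in HEK 293 cells stably expressing the relevant CB receptor, with a fixed concentration of forskolin. cAMP was quantified by ELISA. Activation is given as percent of the CP-55,940 control response.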

Rattus norvegicus [22] = assay: Analgesic activity in rat complete Freund's adjuvant model of chronic inflammatory pain assessed as latency in paw withdrawal at 100 umol/kg, po administered 48 hrs after CFA-challenge measured after 60 mins; assay type: functional
Rattus norvegicus [23] = assay: Analgesic activity in rat complete Freund's adjuvant model of chronic inflammatory pain assessed as reduction in thermal hyperalgesia at 10 umol/kg, ip co-administered with CB2 antagonist SR144528; assay type: functional; design: scale not given: the % may be the effect or the level left; in short: as §4
Cannabinoid receptor 1 [24] = target: T2, Cannabinoid receptor 1; assay: Agonist activity at rat recombinant CB1 receptor expressed in HEK293 cells assessed as inhibition of forskolin-induced cAMP production after 20 mins by ELISA; assay type: functional, cell-based; in short: as §6
[25] = Half life in rat at 3 umol/kg, iv; assay type: ADME, organism-based; settings: in vivo
Cannabinoid receptor 2 [26] = target: T3, Cannabinoid receptor 2; assay: Agonist activity at rat recombinant CB2 receptor expressed in HEK293 cells co-expressing chimeric Gaq/o protein by FLIPR assay by FLIPR assay; assay type: functional, cell-based; in short: as §1

T2 sequence (P20272 whole entry): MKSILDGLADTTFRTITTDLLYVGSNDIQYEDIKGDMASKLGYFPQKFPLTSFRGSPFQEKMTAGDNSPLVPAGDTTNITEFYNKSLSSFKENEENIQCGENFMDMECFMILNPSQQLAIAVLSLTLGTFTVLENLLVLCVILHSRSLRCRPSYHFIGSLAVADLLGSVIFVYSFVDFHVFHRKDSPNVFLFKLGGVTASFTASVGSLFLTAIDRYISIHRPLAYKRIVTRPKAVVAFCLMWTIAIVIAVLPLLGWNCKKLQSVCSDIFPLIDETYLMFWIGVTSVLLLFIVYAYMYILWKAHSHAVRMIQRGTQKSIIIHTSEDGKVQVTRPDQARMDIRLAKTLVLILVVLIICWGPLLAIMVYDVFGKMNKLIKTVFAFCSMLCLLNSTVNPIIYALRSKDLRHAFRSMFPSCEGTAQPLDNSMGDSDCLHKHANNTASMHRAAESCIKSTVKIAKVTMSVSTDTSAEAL
Cannabinoid receptor 2 (Homo sapiens, UniProt P34972), sequence (P34972 whole entry): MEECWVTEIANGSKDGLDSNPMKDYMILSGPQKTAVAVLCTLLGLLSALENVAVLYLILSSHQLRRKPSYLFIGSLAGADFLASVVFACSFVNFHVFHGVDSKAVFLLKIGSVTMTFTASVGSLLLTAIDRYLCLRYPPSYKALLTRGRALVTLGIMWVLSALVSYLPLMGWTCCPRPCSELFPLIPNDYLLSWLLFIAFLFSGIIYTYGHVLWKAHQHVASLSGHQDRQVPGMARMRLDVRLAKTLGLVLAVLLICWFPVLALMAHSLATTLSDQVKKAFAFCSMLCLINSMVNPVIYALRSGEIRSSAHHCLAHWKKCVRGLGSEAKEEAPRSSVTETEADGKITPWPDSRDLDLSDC
Cannabinoid receptor 1 (Homo sapiens, UniProt P21554), sequence (P21554 whole entry): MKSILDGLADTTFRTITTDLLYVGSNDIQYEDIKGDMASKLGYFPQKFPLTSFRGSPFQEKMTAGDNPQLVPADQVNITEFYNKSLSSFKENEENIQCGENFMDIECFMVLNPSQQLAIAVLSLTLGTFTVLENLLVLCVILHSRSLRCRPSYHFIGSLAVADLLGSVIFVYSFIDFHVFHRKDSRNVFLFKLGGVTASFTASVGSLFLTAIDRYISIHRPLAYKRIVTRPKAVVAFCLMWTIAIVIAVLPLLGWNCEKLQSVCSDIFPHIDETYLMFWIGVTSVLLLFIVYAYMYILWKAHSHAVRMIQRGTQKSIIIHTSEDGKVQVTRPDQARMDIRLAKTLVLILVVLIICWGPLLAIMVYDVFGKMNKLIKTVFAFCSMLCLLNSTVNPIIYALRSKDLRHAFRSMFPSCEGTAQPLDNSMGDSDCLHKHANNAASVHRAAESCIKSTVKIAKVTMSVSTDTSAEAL

## CCCNC(=O)c1c(NC(=O)C23CC4CC(CC2C4)C3)sc2c1CCOC2
[1]
  Imax: 79%
Cannabinoid receptor 1 [2]
  Ki: 1550 nM
Rattus norvegicus [3]
  Activity: Dose-dependent effect
[4]
  clearance: 63.3 mL/min/kg
Rattus norvegicus [5]
  Activity: 91%
Rattus norvegicus [6]
  Activity: 29%
Rattus norvegicus [7]
  Activity: 21%
Rattus norvegicus [8]
  Activity: Dose-dependent effect
Cannabinoid receptor 1 [9]
  Ki: 302 nM
Rattus norvegicus [10]
  Activity: 50%
Rattus norvegicus [11]
  Activity: Dose-dependent effect
Rattus norvegicus [12]
  Activity: Dose-dependent effect
Rattus norvegicus [13]
  Activity: 83%
[14]
  Cmax: 150 ng/mL
Cannabinoid receptor 2 [15]
  Ki: 33.9 nM
[16]
  Tmax: 1.2 h
[17]
  remaining at 0.5 h: 5%
[18]
  AUC: 320 ng·h/mL
[19]
  AUC: 1020 ng·h/mL
Rattus norvegicus [20]
  Activity: 8%
Cannabinoid receptor 2 [21]
  IC50: 1.95 nM
Rattus norvegicus [22]
  Activity: 58%
Rattus norvegicus [23]
  Activity: 24%
Cannabinoid receptor 1 [24]
  IC50: 1410 nM
[25]
  half-life: 1.5 h
Cannabinoid receptor 2 [26]
  IC50: 1550 nM
